Active and inactive are the calls of the source. The rule behind the calls is not given here.
Columns and labels:
Human alphaherpesvirus 2 = assay: Antiviral activity against Herpes simplex virus 2 strain G assessed as reduction of virus induced cytopathicity by cell based assay; assay type: functional, organism-based; conditions: Human alphaherpesvirus 2, strain G
Outline: (§1)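 Confluent cell monolayers infected with 100 CCID50 virus, or 20 PFU for plaque assays, then incubated with serial compound dilutions. Host cells listed for the non-HIV panel are HEL fibroblasts, Vero, HeLa, CRFK or MDCK. Cytopathicity is scored, or plaques counted for VZV, once infected untreated controls reach full CPE.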

Human alphaherpesvirus 1 [1] = assay: Antiviral activity against thymidine kinase-deficient acyclovir-resistant Herpes simplex virus 1 strain KOS assessed as reduction of virus induced cytopathicity by cell based assay; assay type: functional, organism-based; conditions: Human alphaherpesvirus 1, KOS; outline: as §1
FM3A = assay: Cytostatic activity against mouse FM3A cells; assay type: functional
Human alphaherpesvirus 3 [2] = assay: Antiviral activity against Varicella-zoster virus strain OKA expressing thymidine kinase assessed as reduction of virus induced cytopathicity by cell based assay; assay type: functional; conditions: Human alphaherpesvirus 3, strain Oka vaccine; outline: as §1
Human alphaherpesvirus 1 [3] = assay: Antiviral activity against Herpes simplex virus 1 strain KOS assessed as reduction of virus induced cytopathicity by cell based assay; assay type: functional, organism-based; conditions: Human alphaherpesvirus 1, KOS; outline: as §1
Human betaherpesvirus 5 [4] = assay: Antiviral activity against Human cytomegalovirus strain AD169 assessed as reduction of virus induced cytopathicity by cell based assay; assay type: functional, organism-based; conditions: Human betaherpesvirus 5, AD169; outline: as §1
HEL = assay: Cytotoxicity against human HEL cells after 3 days by coulter counter; assay type: cell-based; conditions: 72 h
Outline: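 HEL cells seeded at 5 × 10^3 cells/well and allowed to proliferate for 24 h, then exposed to a range of compound concentrations for 3 days at 37 °C. Cells counted with a Coulter counter.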

Coxsackievirus B4 = assay: Antiviral activity against Coxsackievirus B4 assessed as reduction of virus induced cytopathicity by cell based assay; assay type: functional, organism-based
Outline: (§2)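 Confluent cell monolayers in 96-well plates (HEL, Vero, HeLa, CRFK or MDCK; the cell type per virus is not specified) infected with 100 CCID50 virus or 20 PFU and incubated with serial compound dilutions. Cytopathicity scored once it was complete in untreated infected controls.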

Human alphaherpesvirus 3 [5] = assay: Antiviral activity against thymidine kinase-deficient Varicella-zoster virus YS/R assessed as reduction of virus induced cytopathicity by cell based assay; assay type: functional, organism-based; conditions: Human alphaherpesvirus 3, YS/R
CCRF-CEM = assay: Cytostatic activity against human CEM cells; assay type: cell-based
[6] = tested on: Mammalian orthoreovirus 1; assay: Antiviral activity against Reovirus-1 assessed as reduction of virus induced cytopathicity by cell based assay; assay type: functional, organism-based; outline: as §2
Human respirovirus 3 = assay: Antiviral activity against Human parainfluenza virus 3 assessed as reduction of virus induced cytopathicity by cell based assay; assay type: functional, organism-based; outline: as §2
Vaccinia virus = assay: Antiviral activity against Vaccinia virus Lederle assessed as reduction of virus induced cytopathicity by cell based assay; assay type: functional, organism-based; conditions: Orthopoxvirus vaccinia; outline: as §1
Human alphaherpesvirus 3 [7] = assay: Antiviral activity against Varicella-zoster virus YS expressing thymidine kinase assessed as reduction of virus induced cytopathicity by cell based assay; assay type: functional, organism-based; conditions: Human alphaherpesvirus 3, YS
[8] = Cytotoxicity against human HEL cells assessed as alteration of cell morphology after 3 days by microscopic analysis; assay type: cell-based
Outline: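 MCC taken as the lowest compound concentration producing microscopically detectable alteration of HEL fibroblast morphology.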

Human betaherpesvirus 5 [9] = assay: Antiviral activity against Human cytomegalovirus Davis assessed as reduction of virus induced cytopathicity by cell based assay; assay type: functional, organism-based; conditions: Human betaherpesvirus 5, Davis; outline: as §1
[10] = tested on: Respiratory syncytial virus; assay: Antiviral activity against Respiratory syncytial virus Long assessed as reduction of virus induced cytopathicity by cell based assay; assay type: functional, organism-based; outline: as §2
Punta Toro virus = assay: Antiviral activity against Punta Toro virus assessed as reduction of virus induced cytopathicity by cell based assay; assay type: functional, organism-based; outline: as §2
Human alphaherpesvirus 3 [11] = assay: Antiviral activity against thymidine kinase-deficient Varicella-zoster virus 07/1 assessed as reduction of virus induced cytopathicity by cell based assay; assay type: functional, organism-based; conditions: Human alphaherpesvirus 3, 07/1; outline: as §1
L1210 = assay: Cytostatic activity against mouse L1210 cells; assay type: functional
[12] = tested on: Vesicular stomatitis virus; assay: Antiviral activity against Vesicular stomatitis virus assessed as reduction of virus induced cytopathicity by cell based assay; assay type: functional, organism-based; outline: as §1
Sindbis virus = assay: Antiviral activity against Sindbis virus assessed as reduction of virus induced cytopathicity by cell based assay; assay type: functional, organism-based; outline: as §2
[13] = Selectivity index, ratio CC50 for human HEL cells to EC50 for Human cytomegalovirus Davis; assay type: toxicity, cell-based; conditions: read-out: Ratio CC50/EC50
Outline: (§3)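 HEL fibroblasts seeded at 5 × 10^3 cells/well and allowed to grow 24 h. Medium with compound dilutions is then added and cells are incubated 3 days at 37 °C before Coulter counting. CC50, the concentration halving cell number relative to untreated controls, is read from plots. SI is CC50 divided by the antiviral EC50 from the CPE or plaque-reduction assay in HEL cells.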

[14] = tested on: Human immunodeficiency virus 2; assay: Antiviral activity against Human immunodeficiency virus type 2 ROD infected in human CEM cells assessed as HIV-induced CEM giant cell formation after 4 days by microscopy; assay type: functional, organism-based; conditions: Human immunodeficiency virus 2, ISOLATE ROD, CCRF-CEM, 96 h
Outline: (§4)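 Human CEM cells (~3 × 10^5 cells/ml) infected with 100 CCID50/ml of HIV-1 (IIIB) or HIV-2 (ROD), then seeded into wells holding compound dilutions. After 4 days at 37 °C, HIV-induced giant cell formation is scored by microscopy.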

[15] = Selectivity index, ratio CC50 for human HEL cells to EC50 for Vaccinia virus Lederle; assay type: toxicity, cell-based; conditions: read-out: Ratio CC50/EC50; outline: as §3
[16] = Selectivity index, ratio CC50 for human HEL cells to EC50 for Herpes simplex virus 1 strain KOS; assay type: toxicity, cell-based; conditions: read-out: Ratio CC50/EC50; outline: as §3
[17] = tested on: Human immunodeficiency virus 1; assay: Antiviral activity against Human immunodeficiency virus type1 3B infected in human CEM cells assessed as HIV-induced CEM giant cell formation after 4 days by microscopic analysis; assay type: functional, organism-based; conditions: Human immunodeficiency virus 1, 3B, CCRF-CEM, 96 h; outline: as §4
[18] = Selectivity index, ratio CC50 for human HEL cells to EC50 for Varicella-zoster virus YS expressing thymidine kinase; assay type: toxicity, cell-based; conditions: read-out: Ratio CC50/EC50; outline: as §3
[19] = Selectivity index, ratio CC50 for human HEL cells to EC50 for Varicella-zoster virus strain OKA expressing thymidine kinase; assay type: toxicity, cell-based; conditions: read-out: Ratio CC50/EC50; outline: as §3
[20] = Selectivity index, ratio CC50 for human HEL cells to EC50 for Herpes simplex virus 2 strain G; assay type: toxicity, cell-based; conditions: read-out: Ratio CC50/EC50; outline: as §3
[21] = Selectivity index, ratio CC50 for human HEL cells to EC50 for Human cytomegalovirus strain AD169; assay type: toxicity, cell-based; conditions: read-out: Ratio CC50/EC50; outline: as §3
[22] = Selectivity index, ratio CC50 for human HEL cells to EC50 for thymidine kinase-deficient acyclovir-resistant Herpes simplex virus 1 strain KOS; assay type: toxicity, cell-based; conditions: read-out: Ratio CC50/EC50; outline: as §3
[23] = Selectivity index, ratio CC50 for human HEL cells to EC50 for thymidine kinase-deficient Varicella-zoster virus 07/1; assay type: toxicity, cell-based; conditions: read-out: Ratio CC50/EC50; outline: as §3
[24] = Selectivity index, ratio CC50 for human HEL cells to EC50 for thymidine kinase-deficient Varicella-zoster virus YS/R; assay type: toxicity, cell-based; conditions: read-out: Ratio CC50/EC50; outline: as §3

| Structure (SMILES) | EC50 (Human alphaherpesvirus 2) | EC50 (Human alphaherpesvirus 1 [1]) | CC50 (FM3A) | EC50 (Human alphaherpesvirus 3 [2]) | EC50 (Human alphaherpesvirus 1 [3]) | CC50 (HEL) | Activity (Coxsackievirus B4) | EC50 (Human alphaherpesvirus 3 [5]) | CC50 (CCRF-CEM) | Activity [6] | Activity (Human respirovirus 3) | EC50 (Vaccinia virus) | EC50 (Human alphaherpesvirus 3 [7]) | MCC at 72 h [8] | EC50 (Human betaherpesvirus 5 [9]) | Activity [10] | Activity (Punta Toro virus) | EC50 (Human alphaherpesvirus 3 [11]) | CC50 (L1210) | Activity [12] | further results |
| --- | --- | --- | --- | --- | --- | --- | --- | --- | --- | --- | --- | --- | --- | --- | --- | --- | --- | --- | --- | --- | --- |
| CCC(CP(=O)(O)O)OCCn1cnc2c(N)ncnc21 (stereo not given) | 286 µM | 251 µM | 432 µM | 19 µM | 238 µM | > 317 µM | inactive | 43 µM | > 660 µM | inactive | inactive | > 317 µM | 42 µM | > 317 µM | 243 µM | inactive | inactive | 22 µM | > 660 µM | inactive | EC50 (Human betaherpesvirus 5 [4]): 159 µM; Activity (Sindbis virus): inactive |
| CC(CP(=O)(O)O)OCCn1cnc2c(N)ncnc21 (stereo not given) | 2.3 µM | 1.7 µM | 2.7 µM | 0.07 µM | 1.3 µM | 13 µM | inactive | 0.07 µM | 20 µM | inactive | inactive | 27 µM | 0.1 µM | 322 µM | 0.9 µM | inactive | inactive | 0.11 µM | 10 µM | inactive | selectivity ratio [13]: 14; EC50 [14]: 9 µM; selectivity ratio [15]: < 1; selectivity ratio [16]: 6; EC50 [17]: 11 µM; selectivity ratio [18]: 120; selectivity ratio [19]: 120; selectivity ratio [20]: 6; selectivity ratio [21]: 14; selectivity ratio [22]: 6; selectivity ratio [23]: 120; selectivity ratio [24]: 120; Activity (Sindbis virus): inactive |
| Nc1ccn(C[C@@H](CO)OCP(=O)(O)O)c(=O)n1 [CIDOFOVIR] | 0.9 µM | 1 µM |  | 0.29 µM | 1.3 µM | 254 µM |  |  |  |  |  |  |  | > 317 µM | 0.7 µM |  |  | 0.1 µM |  |  | selectivity ratio [13]: 195; selectivity ratio [15]: 35; selectivity ratio [16]: 322; selectivity ratio [18]: 880; selectivity ratio [19]: 880; selectivity ratio [20]: 322; selectivity ratio [21]: 195; selectivity ratio [22]: 322; selectivity ratio [23]: 880; selectivity ratio [24]: 880 |
| Nc1ncnc2c1ncn2CCOC(Cc1ccccc1)CP(=O)(O)O (stereo not given) | 86 µM | 53 µM | 90 µM | 2.9 µM | 53 µM | ≥ 247 µM | inactive | 2.5 µM | 530 µM | inactive | inactive | > 265 µM | 2.9 µM | > 265 µM | 68 µM | inactive | inactive | 4.7 µM | 273 µM | inactive | EC50 (Human betaherpesvirus 5 [4]): 59 µM; Activity (Sindbis virus): inactive |

Reference: ChEMBL document CHEMBL1806434, “Acyclic nucleoside phosphonates with a branched 2-(2-phosphonoethoxy)ethyl chain: efficient synthesis and antiviral activity” (Bioorg Med Chem, 2011)
